Assay results from ChEMBL document CHEMBL4339237, “Bulbiferates A and B: Antibacterial Acetamidohydroxybenzoates from a Marine Proteobacterium, Microbulbifer sp” (2019).
In brackets after ≈: the same amount, converted by molar mass. Activity calls are given as the source filed them. No cut-off for these calls is given here.

Columns and labels:
Escherichia coli [1] = test: Antibacterial activity against Escherichia coli ATCC 25922 by agar diffusion assay; assay type: functional
Escherichia coli [2] = test: Antibacterial activity against Escherichia coli ATCC 25922 incubated for 18 hrs by dilution antimicrobial susceptibility test; assay type: functional; details: ATCC 25922, 18 h
Summary of the method: (§1)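 Broth dilution susceptibility method for aerobic bacteria in 96-well plates. Compounds dissolved in DMSO and serially diluted to 10 concentrations (0.5–256 μg/mL). Geneticin served as positive control for E. coli and vancomycin for MSSA. Tested in duplicate, with eight untreated media controls per plate. Incubated 18 h at 33 °C. MIC taken as lowest concentration preventing visible growth.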

Staphylococcus aureus [3] = test: Antibacterial activity against methicillin-sensitive Staphylococcus aureus ATCC 25913 by agar diffusion assay; assay type: functional
Staphylococcus aureus [4] = test: Antibacterial activity against methicillin-resistant Staphylococcus aureus ATCC 33591 by agar diffusion assay; assay type: functional, organism-based
Staphylococcus aureus [5] = test: Antibacterial activity against methicillin-sensitive Staphylococcus aureus ATCC 25913 incubated for 18 hrs by dilution antimicrobial susceptibility test; assay type: functional; details: ATCC 25913, 18 h; summary of the method: as §1

With `CCCCCCCCCCCOC(=O)c1ccc(O)c(NC(C)=O)c1` the “diameter of the inhibition zone (DIZ)” value (Escherichia coli [1]) was 5 mm, the MIC (Escherichia coli [2]) was > 200 µg/mL and the “diameter of the inhibition zone (DIZ)” value (Staphylococcus aureus [3]) was 5 mm. The Activity (Staphylococcus aureus [4]) was “inactive” and the MIC (Staphylococcus aureus [5]) was > 200 µg/mL.

For `CCCCCCCCCCCCCCOC(=O)c1ccc(O)c(NC(C)=O)c1`, the MIC (Escherichia coli [2]) was > 200 µg/mL and the MIC (Staphylococcus aureus [5]) was > 200 µg/mL.

In the case of `CN[C@@H]1[C@@H](O)[C@@H](O[C@@H]2[C@@H](O)[C@H](O[C@H]3O[C@H]([C@H](C)O)[C@@H](O)[C@H](O)[C@H]3N)[C@@H](N)C[C@H]2N)OC[C@]1(C)O`, the MIC (Escherichia coli [2]) is reported as 0.25 µg/mL (≈ 0.503 µM).

For `CCCCCCCCCCOC(=O)c1ccc(O)c(NC(C)=O)c1`, the “diameter of the inhibition zone (DIZ)” value (Escherichia coli [1]) was 6 mm, the MIC (Escherichia coli [2]) was > 200 µg/mL and the “diameter of the inhibition zone (DIZ)” value (Staphylococcus aureus [3]) was 10 mm. The Activity (Staphylococcus aureus [4]) was “inactive” and the MIC (Staphylococcus aureus [5]) was > 200 µg/mL.

With `COC(=O)c1ccc(O)c(NC(C)=O)c1` the “diameter of the inhibition zone (DIZ)” value (Escherichia coli [1]) was “inactive”, the MIC (Escherichia coli [2]) was > 200 µg/mL and the “diameter of the inhibition zone (DIZ)” value (Staphylococcus aureus [3]) was 7 mm. For the same molecule, the MIC (Staphylococcus aureus [5]) was > 200 µg/mL.

`CCCCCCCCOC(=O)c1ccc(O)c(NC(C)=O)c1` was tested, and the “diameter of the inhibition zone (DIZ)” value (Escherichia coli [1]) was “inactive”, the MIC (Escherichia coli [2]) was > 200 µg/mL and the “diameter of the inhibition zone (DIZ)” value (Staphylococcus aureus [3]) was 5 mm. The MIC (Staphylococcus aureus [5]) was > 200 µg/mL.
